# Measurements gathered from unrelated publications.
# Target: Serine/threonine-protein kinase RIO1 (RIOK1, Homo sapiens, UniProt Q9BRS2)
# One construct used (Q9BRS2 1-568): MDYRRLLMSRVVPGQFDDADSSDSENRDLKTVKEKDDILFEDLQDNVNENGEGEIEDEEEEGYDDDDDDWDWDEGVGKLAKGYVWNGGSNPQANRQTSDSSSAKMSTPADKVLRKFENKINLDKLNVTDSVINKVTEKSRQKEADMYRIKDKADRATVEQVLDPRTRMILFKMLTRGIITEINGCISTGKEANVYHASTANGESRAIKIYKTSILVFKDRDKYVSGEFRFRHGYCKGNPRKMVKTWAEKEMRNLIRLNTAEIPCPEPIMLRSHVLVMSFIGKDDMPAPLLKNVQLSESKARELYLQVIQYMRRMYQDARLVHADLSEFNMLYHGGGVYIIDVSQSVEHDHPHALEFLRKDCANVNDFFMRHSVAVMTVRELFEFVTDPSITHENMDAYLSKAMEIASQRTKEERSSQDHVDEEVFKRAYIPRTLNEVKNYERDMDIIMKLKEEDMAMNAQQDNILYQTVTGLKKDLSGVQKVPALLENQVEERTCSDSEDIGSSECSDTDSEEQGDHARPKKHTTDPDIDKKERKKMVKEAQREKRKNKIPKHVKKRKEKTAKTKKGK
Structure (SMILES),effect on,technique,tested at,remaining binding
c1cncc(-c2cccc(Nc3nccc(NC4CCCCC4)n3)c2)c1,binding,competition with immobilised ligand,10 µM,26%
O=C(NCc1ncc(C(F)(F)F)cc1Cl)c1ccc2c(c1)C1(CCS(=O)(=O)CC1)[C@@H](C1CC1)N2S(=O)(=O)c1ccc(F)cc1,cell-free assay,competition with immobilised ligand,1 µM,78%
N[C@@H]1CCN(c2nccc(-c3cnn4ncccc34)n2)C1,binding,,1 µM,96%
COc1cnc(Nc2cccc(S(N)(=O)=O)c2)nc1N1CCN(c2ccccc2)CC1,binding,competition with immobilised ligand,1 µM,73%
O=C(NCCCN1CCOCC1)c1ccc(Nc2nccc(-c3cc4ccccc4s3)n2)cc1,binding,competition with immobilised ligand,1 µM,0.1%
CN(c1nccc(-c2cnn3ncccc23)n1)C1CC1,binding,,1 µM,100%
O=C(NCC1CCOCC1)c1n[nH]cc1NC(=O)c1c(F)cccc1F,binding,competition with immobilised ligand,1 µM,88%
Cc1cnc(Nc2ccc(C(=O)N3CCC(N4CCCC4)CC3)cc2)nc1-c1cc2ccccc2s1,binding,competition with immobilised ligand,1 µM,0%
CCN1CCN(Cc2ccc(C(=O)Nc3ccc(C)c(Oc4ccc5c(c4)CC(=O)N5)c3)cc2C(F)(F)F)CC1,binding,competition with immobilised ligand,1 µM,90%
COc1ccnn2ncc(-c3ccnc(N(C)C)n3)c12,binding,,1 µM,100%
O=S(=O)(NC1CCC(c2cc(F)ccc2F)(S(=O)(=O)c2ccc(Cl)cc2)CC1)C(F)(F)F (stereo not shown),cell-free assay,competition with immobilised ligand,1 µM,98%
C[C@H]1CCN(c2nccc(-c3cnn4ncccc34)n2)C1,binding,,1 µM,62%
O=C(c1ccc(Nc2nccc(-c3cc4ccccc4s3)n2)cc1)N1CCC(N2CCCC2)CC1,binding,competition with immobilised ligand,1 µM,0.1%
Cn1cc(Cl)c2c(Oc3c(F)cc(Nc4cc(Cl)nc(N)n4)cc3F)ccnc21,cell-free assay,competition with immobilised ligand,0.1 µM,100%
Cc1cnn2ncc(-c3ccnc(N(C)C)n3)c2c1,binding,,1 µM,98%
FC(F)(F)Oc1cccc(-c2cnc3ccc(-c4ccncc4)nn23)c1,cell-free assay,competition with immobilised ligand,5 µM,17%
N#Cc1ccc(Nc2ccc3[nH]c(=O)[nH]c3c2)c(Cl)c1,cell-free assay,competition with immobilised ligand,1 µM,100%
CN(C)c1nccc(-c2cnc3ncccn23)n1,binding,,1 µM,100%
Cn1nc(C(=O)NCc2ccc(C(=O)O)cc2)cc1-c1ccc2[nH]ccc2c1,cell-free assay,competition with immobilised ligand,0.1 µM,76%
COc1ncc2cc3ccccc3nc2c1C#N,cell-free assay,competition with immobilised ligand,5 µM,93%
CNCc1ccccc1-c1csc([C@H](C)Nc2nc(C)nc3cc(OC)c(OC)cc23)c1,cell-free assay,competition with immobilised ligand,1 µM,96%
CC1CCCN1c1nccc(-c2cnn3ncccc23)n1 (stereo not shown),binding,,1 µM,100%
